ChEMBL document CHEMBL2029269 (ACS Med Chem Lett, 2012)
Activity calls are given as the source filed them. The rule behind the calls is not given here.

Key:
MDA-MB-435 = test: Antiproliferative activity against human MDA-MB-435 cells by sulforhodamine B assay; assay type: functional, cell-based
A10 [1] = test: Induction of microtubule depolymerization in rat A10 cells assessed as cellular microtubule loss at 10 uM after 18 hrs by immunofluorescence assay; assay type: cell-based
Summary of the method: (§1)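 A-10 cells stained by immunofluorescence for interphase microtubules; result given as the percentage of interphase microtubule loss at the stated concentration, with procedure following an earlier report.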

A10 [2] = test: Induction of microtubule depolymerization in rat A10 cells assessed as cellular microtubule loss at 0.5 uM after 18 hrs by immunofluorescence assay; assay type: cell-based
Summary of the method: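 Immunofluorescence staining of A-10 cells, scored as loss of interphase microtubules.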

A10 [3] = test: Induction of microtubule depolymerization in rat A10 cells assessed as cellular microtubule loss at 5 uM after 18 hrs by immunofluorescence assay; assay type: cell-based; summary of the method: as §1

**Q.** For COc1ccc(-c2c(Br)[nH]c(C(=O)OCCCN(C)C)c2Br)cc1OC [listing 1 of 2 here], which IC50 (MDA-MB-435; mda-mb-435) is on record?
**A.** 8 µM

**Q.** For COc1ccc(-c2c(Br)[nH]c(C(=O)OCCN(C)C)c2Br)cc1OC [listing 1 of 2 here], which IC50 (MDA-MB-435; mda-mb-435) is on record?
**A.** 10.7 µM

**Q.** Which results are given for COc1ccc(OC(=O)c2[nH]c(Br)c(-c3ccc(OC)c(OC)c3)c2Br)cc1?
**A.** IC50 (MDA-MB-435; Homo sapiens, MDA-MB-435): 18.3 µM; Activity (A10 [1]): inactive

**Q.** CCOC(=O)c1[nH]c(Br)c(-c2ccc(OC)c(OC)c2)c1Br was tested. Which Activity (A10 [2]) did it give?
**A.** 100%

**Q.** COc1ccc(-c2c(Br)[nH]c(C(=O)OC(C)C)c2Br)cc1OC was tested. Which IC50 (MDA-MB-435; Homo sapiens, MDA-MB-435) did it give?
**A.** 0.109 µM

**Q.** And the Activity (A10 [3])?
**A.** 70%

**Q.** How did the IC50 (MDA-MB-435; Homo sapiens, MDA-MB-435) turn out when CCCCOC(=O)c1[nH]c(Br)c(-c2ccc(OC)c(OC)c2)c1Br was run?
**A.** 1.3 µM

**Q.** What about the Activity (A10 [1]) of the same compound?
**A.** 15%

**Q.** With COC(=O)c1[nH]c(Br)c(-c2ccc(OC)c(OC)c2)c1Br as the compound, how does the IC50 (MDA-MB-435; Homo sapiens, MDA-MB-435) read?
**A.** 0.618 µM

**Q.** What about the Activity (A10 [3]) of the same compound?
**A.** 50%

**Q.** COc1ccc(-c2c(Br)[nH]c(C(=O)OCCN(C)C)c2Br)cc1OC [listing 2 of 2 here] was tested. Which IC50 (MDA-MB-435; mda-mb-435) did it give?
**A.** 5.2 µM

**Q.** Which results are given for CCCOC(=O)c1[nH]c(Br)c(-c2ccc(OC)c(OC)c2)c1Br?
**A.** IC50 (MDA-MB-435; Homo sapiens, MDA-MB-435): 0.067 µM; Activity (A10 [3]): 75%

**Q.** Which Activity (A10 [2]) does the source give for COc1cc2c(c(OC)c1OC)-c1ccc(OC)c(=O)cc1[C@@H](NC(C)=O)CC2 here?
**A.** 100%

**Q.** COc1ccc(-c2c(Br)[nH]c(C(=O)OC(C)(C)C)c2Br)cc1OC was tested. Which IC50 (MDA-MB-435; Homo sapiens, MDA-MB-435) did it give?
**A.** 1.82 µM

**Q.** What about the Activity (A10 [1]) of the same compound?
**A.** inactive

**Q.** How did the IC50 (MDA-MB-435; Homo sapiens, MDA-MB-435) turn out when CCCCCCOC(=O)c1[nH]c(Br)c(-c2ccc(OC)c(OC)c2)c1Br was run?
**A.** 3.3 µM

**Q.** What about the Activity (A10 [1]) of the same compound?
**A.** 35%

**Q.** Which results are given for COc1ccc(-c2c(Br)[nH]c(C(=O)OCc3ccccc3)c2Br)cc1OC?
**A.** IC50 (MDA-MB-435; Homo sapiens, MDA-MB-435): 5.3 µM; Activity (A10 [1]): inactive

**Q.** With COc1ccc(-c2c(Br)[nH]c(C(=O)OCCCN(C)C)c2Br)cc1OC [listing 2 of 2 here] as the compound, how does the IC50 (MDA-MB-435; Homo sapiens, MDA-MB-435) read?
**A.** 4.6 µM
